High-throughput results as filed in PubChem BioAssay.
XBP1 UPR activ = activators of adaptive arm of unfolded protein response (XBP1); CHO-XBP1 luciferase reporter, IRE1-XBP1 UPR activation, luminescence; percent of tunicamycin response, DMSO as zero; activation, % at 20 µM; hit rate 0.33% among 330,000;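 active = versus positive control, 20 µM dose yields 30% or more activation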;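 also: 100% = tunicamycin at 10 µg/mL and 0% = DMSO only wells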
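Material: IRE1-XBP1 luciferase reporter CHO line / Quantity: one thousand reporter cells per well / Buffer or medium: F12 with 10% serum / Compound: 20 µM single concentration, DMSO 1% / Times: 6 h treatment, 37 °C / Detection: Steady-Glo luciferase glow luminescence, 10 min after reagent addition / Benchmarks: tunicamycin high, DMSO low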
PvdQ acylase = P. aeruginosa PvdQ acylase inhibition; purified PvdQ acylase, fluorescence plate reader; inhibition, % at 10 µM; hit rate 0.063% among 340,000; AID 488965; in the data active = inhibition above about 30%, passing the limit was not always enough;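 also: 0% = vehicle neutral wells and 100% = reference inhibitor wells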
UPR CHOP act = activators of apoptotic arm of unfolded protein response (CHOP); CHO-CHOP luciferase reporter, UPR activation, luminescence; percent of tunicamycin response over DMSO baseline; activation, % at 10 µM; hit rate 0.34% among 330,000; AID 449763;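 active = at 10 µM dose, activation of 40% or more, normalized to positive control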;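 also: 100% = tunicamycin at 10 µg/mL and 0% = DMSO alone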
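Test system: CHO CHOP reporter cells. Input: 500 CHO-CHOP cells per well. Medium: F12 with 10% FBS. Technique: luciferase luminescence. Measure: percent activation relative to tunicamycin control. Dosing: 10 µM compound, 0.5% DMSO. Timing: 16-18 h cell attachment, then 6 h compound exposure, 37 °C.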
CHOP inh = blocks CHOP induction under ER stress; inhibition, % at 10 µM; AID 2732; CHO-K1 CHOP-promoter luciferase, tunicamycin-induced, 15-18 h; hit rate 3.8% among 220,000;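 active = compounds that reduced the stress-induced luciferase reporter signal by more than about 70% of percent inhibition, limit read from the data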;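 also: 0% = tunicamycin plus vehicle and 100% = wells without tunicamycin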
* marks the source's active call; other numbers are inactive results; . = no result shown. Only a selection was taken, and hits are over-represented in it overall.

SMILES	XBP1 UPR activ	PvdQ acylase	UPR CHOP act	CHOP inh
COc1cccc(NC(=O)CCC2CCN(Cc3nccs3)CC2)c1	-4	-18	-2	.
O=C(Nc1ccc2c(c1)OCO2)N1CCN(c2ccc(F)cc2)CC1	-1	0	0	78*
Cc1ccccc1OCC(=O)Nc1cccc(C(=O)O)c1	.	-6	.	89*
COc1ccc(Cl)c(N2CCN(CCCNC(=O)Nc3ccc(C)cc3)CC2)c1	-4	-9	-4	83*
O=C(/C=C/c1ccccc1)c1cc(Br)ccc(=O)c1O	1	11	0	-16
Cc1cc(C(=O)NP(=O)(N2CC(C)OC(C)C2)N2CC(C)OC(C)C2)c(C)n1C1CC1 (centres undefined)	-3	-17	-2	-11
CNC(=O)CCc1nc(-c2ccc(C(C)(C)C)cc2)no1	-7	-4	-9	94*
O=C(COC(=O)c1ccccc1Nc1cccc(C(F)(F)F)c1)NCc1ccco1	-1	-3	1	79*
NC(=O)C1CCN(c2nc(-c3ccccc3C(F)(F)F)cs2)CC1	3	-9	7	.
COc1ccc(NS(=O)(=O)c2cccc(C(=O)N/N=C(\C)c3cccnc3)c2)cc1	-1	-9	-1	.
CN(CC(=O)Nc1ccccc1C(F)(F)F)CC(=O)N1CCCCCC1	0	-8	-3	.
CC(C)c1ccccc1NC(=O)CNCCc1ccc(C(F)(F)F)cc1	2	2	-4	76*
COc1ccccc1C1(CC(=O)Nc2nccs2)CCOC(C(C)C)C1 (centres undefined)	0	7	0	13
O=C(c1cc2nc(-c3ccco3)cc(C(F)(F)F)n2n1)N1CCCc2ccccc21	0	1	1	71*
Cc1ccccc1OCc1nc2ccccc2c(=O)n1/N=C/c1cn[nH]c1-c1ccc(Br)cc1	4	4	2	21
CC(C)CC(=O)OCC(=O)Nc1ccccc1Sc1ccccc1	2	4	0	84*
COC(=O)c1c(NC(=O)COC(=O)CNC(=O)C2CCCCC2)sc(C)c1C	2	-11	0	78*
C=C(C)CN(CC)C(=O)CN1C(=O)NC2(CCCc3ccccc32)C1=O (centres undefined)	-1	5	2	.
COc1ccc(C)cc1NC(=O)c1cc2ccccc2o1	4	-12	1	71*
CCCCC(=O)NC(c1cccs1)c1cc(Cl)c2cccnc2c1O (centres undefined)	0	-6	-2	97*
Cc1cc(OC(=O)N2CCCCC2)cc(C)c1Cl	0	-8	0	76*
Cc1ccccc1NS(=O)(=O)c1ccc2oc(=O)ccc2c1	-4	-6	-1	.
O=C(Nc1cccc(C(F)(F)F)c1)c1ccc(Cn2cc(Br)cn2)o1	-3	-13	0	32
CC1(C)CCC2=C(O1)c1ccccc1C(=O)C2=O	.	.	.	4
Cc1ccc2oc(=O)cc(/C=C/c3ccccc3)c2c1	0	-9	1	76*
SMILES	XBP1 UPR activ	PvdQ acylase	UPR CHOP act	CHOP inh
CCCCn1c(=O)c2ccccc2c2ccccc2c1=O	1	-5	-2	76*
O=C(Nc1ccccc1)Nc1nnc(SCc2ccc(Cl)cc2)s1	-2	1	0	90*
CSCCC(NC(=O)c1ccccc1)C(=O)OCC(=O)Nc1ccc(C)c(Cl)c1 (centres undefined)	-1	-8	-1	82*
CC1=C(OC(=O)c2ccccc2)C(C)(C)C(c2ccc(Br)cc2)OC1=O (centres undefined)	-4	-15	0	91*
COC(=O)CCCCC1SCC(NC(=O)c2ccccc2)C1=O (centres undefined)	-3	-13	-3	4
CCN(CC)S(=O)(=O)c1ccc(C(=O)/C=C/c2ccc(-c3ccc([N+](=O)[O-])cc3)o2)cc1	4	-12	2	-14
O=C(c1nn2c(C(F)(F)F)cc(-c3ccco3)nc2c1Br)N1CCCc2ccccc21	-2	-11	0	46
C=CCN1CCc2cc(O)c(O)cc2C(c2ccccc2)C1 (centres undefined)	-8	-1	-1	95*
COC(=O)c1ccc(Cc2ccc(C(=O)OC)o2)o1	0	1	-1	-40
Cc1ccc2nc(/C(C#N)=C\c3cc(O)ccc3[N+](=O)[O-])[nH]c2c1	-2	4	3	-16
COc1cccc(Oc2cn[nH]c2-c2ccc(OCC(=O)NN)cc2O)c1	7	-11	1	.
Cc1nc(N2CCN(C)CC2)c2sc(=S)n(C)c2n1	2	14	-1	74*
CCNC(=O)CON=C1c2ccccc2-c2ccccc21	-1	6	0	17
O=C(/C=C/c1ccccc1)c1ccccc1	10	6	4	-64
CCN1C(=O)[C@H]2[C@H]3CN=C(SCc4ccccc4)N3[C@@](CC)(C(=O)OC)[C@H]2C1=O	-3	-3	0	.
Cc1ccc(-c2noc(CCC(=O)NCC3CCCO3)n2)cc1 (centres undefined)	-1	-12	2	30
CCCc1cc(=O)[nH]c(SCC(=O)Nc2cccc(S(=O)(=O)N3CCOCC3)c2)n1	0	-7	-1	.
O=c1c2c3nc4ccccc4nc3n(Cc3ccccc3)c2ncn1Cc1ccco1	.	0	.	74*
CCCc1nnc(SCC(=O)Nc2cccc(Cl)c2Cl)o1	3	-16	1	.
CSc1ccc(/C=N/Nc2cccc(C(=O)O)c2)cc1	.	9	.	85*
O=c1oc(Nc2cccc(F)c2)nc2ccccc12	0	-13	1	48
CCOC(=O)CCc1ccc(NC(=O)/C=C/c2ccc([N+](=O)[O-])o2)cc1	.	0	.	.
COc1ccc2nc(NC(=O)CC3Oc4ccccc4NC3=O)sc2c1 (centres undefined)	-3	-14	1	75*
CCOc1cc(C=O)ccc1OCCSc1ccc(Cl)cc1	-3	-10	0	30
COc1cc(CNc2ccccc2)c([N+](=O)[O-])cc1OC	4	-1	0	.
Cc1ccc(COc2ccc(/C=N/NC(=O)c3nnn(-c4nonc4N)c3COc3ccc(F)cc3)cc2)cc1	16	-9	13	82*
Cc1ccc(NCCC(=O)c2cccs2)cc1Cl	1	-1	4	80*
Cc1cc(CC(C)C)n(-c2nc3ccccc3c(=O)n2OCc2ccccc2)n1	0	-8	1	74*
Cc1cccc(/C=N/n2c(C3CCCCC3)n[nH]c2=S)c1	4	8	2	.
